Results: ChEMBL document CHEMBL2375313, “Synthesis, in vitro antitumor evaluation and DNA-binding study of novel tetrahydroquinolines and some derived tricyclic and tetracyclic ring systems” (Eur J Med Chem, 2013)

Key:
Type in all cases: functional
[1] = Cytotoxicity against human EKVX cells assessed as growth inhibition at 10 uM after 48 hrs by sulphorhodamine B assay; settings: read-out: GI
Method in brief: (§1)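 NCI-60 one-dose screen per the NCI Drug Evaluation Branch protocol. Cells given a single 10 µM concentration with 48 h continuous exposure. Growth estimated by sulphorhodamine B protein assay. Result expressed as percentage growth inhibition relative to untreated growth.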

[2] = Cytotoxicity against human breast cancer cells after 48 hrs by sulphorhodamine B assay; settings: Cancer cell lines
[3] = Cytotoxicity against human prostate cancer cells after 48 hrs by sulphorhodamine B assay; settings: Cancer cell lines
[4] = test system: NCI/ADR-RES; assay: Cytotoxicity against human NCI/ADR-RES cells assessed as growth inhibition at 10 uM after 48 hrs by sulphorhodamine B assay; settings: read-out: GI; method in brief: as §1
[5] = Cytotoxicity against human ovarian cancer cells after 48 hrs by sulphorhodamine B assay; settings: Cancer cell lines
[6] = Cytotoxicity against human renal cancer cells after 48 hrs by sulphorhodamine B assay; settings: Cancer cell lines
[7] = Cytotoxicity against human melanoma cells after 48 hrs by sulphorhodamine B assay; settings: Melanoma cell
[8] = Cytotoxicity against human CNS cancer cells after 48 hrs by sulphorhodamine B assay; settings: Cancer cell lines
[9] = Cytotoxicity against human colon cancer cells after 48 hrs by sulphorhodamine B assay; settings: Cancer cell lines
[10] = Cytotoxicity against human non-small cell lung cancer cells after 48 hrs by sulphorhodamine B assay; settings: Cancer cell lines
[11] = Cytotoxicity against human leukemia cells after 48 hrs by sulphorhodamine B assay; settings: Leukemia cell
[12] = test system: RXF 393; assay: Cytotoxicity against human RXF393 cells assessed as growth inhibition at 10 uM after 48 hrs by sulphorhodamine B assay; settings: RXF 393, 48 h, read-out: GI; method in brief: as §1
[13] = test system: SR; assay: Cytotoxicity against human SR cells assessed as growth inhibition at 10 uM after 48 hrs by sulphorhodamine B assay; settings: read-out: GI; method in brief: as §1
[14] = test system: HL-60(TB); assay: Cytotoxicity against human HL-60(TB) cells assessed as growth inhibition at 10 uM after 48 hrs by sulphorhodamine B assay; settings: HL-60, 48 h, read-out: GI
Method in brief: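 NCI-60 one-dose primary screen run to the Drug Evaluation Branch protocol. Cells are exposed to a single 10 µM concentration for 48 h continuously, and growth is read by SRB protein assay. Data are reported as percent growth of treated cells, expressed as % growth inhibition.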

[15] = test system: CCRF-CEM; assay: Cytotoxicity against human CCRF-CEM cells assessed as growth inhibition at 10 uM after 48 hrs by sulphorhodamine B assay; settings: read-out: GI; method in brief: as §1
[16] = test system: NCI-H522; assay: Cytotoxicity against human NCI-H522 cells assessed as growth inhibition at 10 uM after 48 hrs by sulphorhodamine B assay; settings: NCI-H522, 48 h, read-out: GI; method in brief: as §1
[17] = test system: HT-29; assay: Cytotoxicity against human HT-29 cells assessed as growth inhibition at 10 uM after 48 hrs by sulphorhodamine B assay; settings: HT-29, 48 h, read-out: GI; method in brief: as §1
[18] = test system: MCF7; assay: Cytotoxicity against human MCF7 cells assessed as growth inhibition at 10 uM after 48 hrs by sulphorhodamine B assay; settings: MCF7, 48 h, read-out: GI; method in brief: as §1
[19] = test system: HCT-15; assay: Cytotoxicity against human HCT15 cells assessed as growth inhibition at 10 uM after 48 hrs by sulphorhodamine B assay; settings: HCT-15, 48 h, read-out: GI; method in brief: as §1
[20] = read-out: LC50 (the source's name)

Q: For CC1CCCc2c1nc1nc(SCC(=O)c3ccccc3)nc(N)c1c2-c1ccc(Cl)cc1 (configuration not stated), which inhibition of growth at 10 µM [1] is on record?
A: 26.7%

Q: And the GI50 [2]?
A: 79.3 µM

Q: What about the TGI [2] of the same compound?
A: 89.6 µM

Q: And the CC50 [2, 20]?
A: > 100 µM

Q: What about the GI50 [3] of the same compound?
A: 75.5 µM

Q: What about the LC50 [3] of the same compound?
A: > 100 µM

Q: And the TGI [3]?
A: > 100 µM

Q: And the inhibition of growth at 10 µM [4]?
A: 12.8%

Q: What about the GI50 [5] of the same compound?
A: 80.6 µM

Q: What about the TGI [5] of the same compound?
A: 95.5 µM

Q: What about the CC50 [5, 20] of the same compound?
A: > 100 µM

Q: And the GI50 [6]?
A: 51.8 µM

Q: What about the LC50 [6] of the same compound?
A: > 100 µM

Q: And the TGI [6]?
A: > 100 µM

Q: What about the GI50 [7] of the same compound?
A: 58 µM

Q: What about the TGI [7] of the same compound?
A: > 100 µM

Q: And the CC50 [7, 20]?
A: > 100 µM

Q: What about the GI50 [8] of the same compound?
A: 62.3 µM

Q: What about the LC50 [8] of the same compound?
A: > 100 µM

Q: And the TGI [8]?
A: 84.1 µM

Q: And the GI50 [9]?
A: > 100 µM

Q: And the TGI [9]?
A: 86.5 µM

Q: What about the CC50 [9, 20] of the same compound?
A: > 100 µM

Q: What about the GI50 [10] of the same compound?
A: 46.1 µM

Q: And the TGI [10]?
A: > 100 µM

Q: What about the CC50 [10, 20] of the same compound?
A: > 100 µM

Q: And the GI50 [11]?
A: 34.7 µM

Q: What about the LC50 [11] of the same compound?
A: 93.3 µM

Q: And the TGI [11]?
A: 65.1 µM

Q: What about the inhibition of growth at 10 µM [12] of the same compound?
A: 62.2%

Q: What about the inhibition of growth at 10 µM [13] of the same compound?
A: < 10%

Q: What about the inhibition of growth at 10 µM [14] of the same compound?
A: 22%

Q: And the inhibition of growth at 10 µM [15]?
A: 60.1%

Q: What about the inhibition of growth at 10 µM [16] of the same compound?
A: 17.5%

Q: What about the inhibition of growth at 10 µM [17] of the same compound?
A: 21.5%

Q: What about the inhibition of growth at 10 µM [18] of the same compound?
A: 30%

Q: And the inhibition of growth at 10 µM [19]?
A: 71.5%

Q: With CCSc1nc(N)c2c(-c3ccc(Cl)cc3)c3c(nc2n1)C(C)CCC3 (configuration not stated) as the compound, how does the inhibition of growth at 10 µM [1] read?
A: 12.3%

Q: What about the inhibition of growth at 10 µM [4] of the same compound?
A: 12.8%

Q: And the inhibition of growth at 10 µM [12]?
A: 26.6%

Q: What about the inhibition of growth at 10 µM [13] of the same compound?
A: 37.9%

Q: What about the inhibition of growth at 10 µM [14] of the same compound?
A: < 10%

Q: What about the inhibition of growth at 10 µM [15] of the same compound?
A: 28.4%

Q: And the inhibition of growth at 10 µM [16]?
A: 21.9%

Q: And the inhibition of growth at 10 µM [17]?
A: 27.7%

Q: And the inhibition of growth at 10 µM [18]?
A: < 10%

Q: And the inhibition of growth at 10 µM [19]?
A: 18.8%
